Series [1] relates to Mus musculus. In words: Anticonvulsant activity against scMet (subcutaneous metrazole) induced seizure in mice at 4 hr; - = No activity at 600 mg/kg. Format: functional, organism-based. Set-up: dose 600 mg/kg. A digest of the protocol:
(§1)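 Male Carworth Farms number-one mice dosed ip (30% PEG 400) at 30, 100, 300 and in some cases 600 mg/kg. Pentylenetetrazole 85 mg/kg given sc as a 0.5% solution in the posterior midline, at 30 min or 4 h. Protection means no clonic spasm of at least 5 s within 30 min. Scored by the lowest protective dose.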

The test system of series [2] is Mus musculus. In words: Evaluated for toxicity by using rotarod test at in mice 30 min; +++ = Activity at 100 mg/kg,*- Loss of righting reflex at less than 600 mg/kg. Format: organism-based. Conditions: in vivo, 0.5 h. In a few lines:
(§2)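 Neurotoxicity in male Carworth Farms number-one mice dosed ip in 30% PEG 400 at 30, 100, 300 and sometimes 600 mg/kg, tested 30 min or 4 h later. Mice placed on a 1-in. knurled rod rotating at 6 rpm; toxicity means failure to stay on the rod for 1 min. Scored by the lowest toxic dose; footnotes record loss of righting reflex or lethality.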
Background: The rotarod test checks motor coordination on a turning rod.

Series [3] has as its system Mus musculus. In words: Evaluated for toxicity by using rotarod test in mice at 4 hr; ++ = Activity at 300 mg/kg. Set-up: dose 300 mg/kg. Conditions: in vivo. Format: organism-based. A digest of the protocol: as §2
The subject of series [4] is Mus musculus. In words: Anticonvulsant activity against scMet (subcutaneous metrazole) induced seizure in mice at 30 min; +++ = Activity at 100 mg/kg. It is filed as functional, organism-based. Set-up: dose 100 mg/kg.
Series [5] is described as follows: Protective index (PI) which is defined as the ratio of TD50 to the ED50 (MES). Format: functional. In a few lines:
(§3)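 Both values come from ip dosing in 30% PEG 400 to male Carworth Farms number-one mice and were derived by the graphical method.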

Series [6] relates to Mus musculus. In words: Anticonvulsant activity against MES (maximal electroshock) induced seizure in mice at 4 hr; ++ = Activity at 300 mg/kg. It is filed as functional, organism-based. Set-up: dose 300 mg/kg. In a few lines:
(§4)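 Male Carworth Farms number-one mice received the compound ip in 30% polyethylene glycol 400. Doses were 30, 100 and 300 mg/kg, with 600 mg/kg in some cases. Maximal electroshock seizure protection was scored at 30 min and 4 h after dosing. Activity is coded by the lowest effective dose.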
On the technique in general: The maximal electroshock test induces tonic seizures with an electrical stimulus.

Series [7] is filed under the species Mus musculus. In words: Evaluation of neurologic deficit by rotarod procedure in mice. It is filed as functional. In a few lines:
(§5)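 Male Carworth Farms number-one mice were dosed ip (30% PEG 400 vehicle) and placed on a 1-in. knurled plastic rod rotating at 6 rpm. Neurotoxicity meant failure to stay on the rod for 1 min. TD50 was determined graphically.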

Series [8] in a line: Protective index (PI) which is defined as the ratio of TD50 to the ED50 (ScMet). It is filed as functional. In a few lines:
as §3

In series [9] the test system is Mus musculus. In words: Anticonvulsant activity against MES (maximal electroshock) induced seizure in mice at 4 hr; +++ indicates activity at 100 mg/kg. Format: functional, organism-based. Further details: dose 100 mg/kg. In a few lines: as §4
The test system of series [10] is Mus musculus. In words: Evaluated for toxicity by using rotarod test at in mice 30 min; ++ indicates activity at 300 mg/kg. It is filed as organism-based. Set-up: dose 300 mg/kg. Conditions: in vivo, 0.5 h. A digest of the protocol:
as §2

Series [11] relates to Mus musculus. In words: Anticonvulsant activity against scMet (subcutaneous metrazole) induced seizure in mice at 4 hr; ++ indicates activity at 300 mg/kg. Format: functional, organism-based. Set-up: dose 300 mg/kg.
Series [12] has as its system Mus musculus. In words: Anticonvulsant activity against scMet (subcutaneous metrazole) induced seizure in mice at 30 min; +++ indicates activity at 100 mg/kg. Format: functional, organism-based. Further details: dose 100 mg/kg.
Series [13] concerns Mus musculus. In words: Evaluated for toxicity by using rotarod test in mice at 4 hr; ++ indicates activity at 300 mg/kg. Format: organism-based. Further details: dose 300 mg/kg. As to conditions: in vivo. In a few lines:
as §2

Series [14] concerns Mus musculus. In words: Anticonvulsant activity against scMet (subcutaneous metrazole) induced seizure at dose 300 mg/kg in mice at 30 min; ++ = Activity at 300 mg/kg. Format: functional, organism-based.
Series [15] has as its system Mus musculus. In words: Evaluated for toxicity by using rotarod test at dose 600 mg/kg in mice 30 min; - = No activity at 600 mg/kg. Format: organism-based. Conditions: in vivo, 0.5 h. In a few lines: as §2
For series [16], the system named is Mus musculus. In words: Anticonvulsant activity against MES (maximal electroshock) induced seizure at dose 600 mg/kg in mice at 30 min; - = No activity at 600 mg/kg. It is filed as functional, organism-based. In a few lines:
as §4

The test system of series [17] is Mus musculus. In words: Anticonvulsant activity against scMet (subcutaneous metrazole) induced seizure at dose 600 mg/kg in mice at 4 hr; - = No activity at 600 mg/kg. Format: functional, organism-based.
Series [18] relates to Mus musculus. In words: Anticonvulsant activity against MES (maximal electroshock) induced seizure at dose 600 mg/kg in mice at 4 hr; - = No activity at 600 mg/kg. Format: functional, organism-based. In a few lines:
as §4

Series [19] relates to Mus musculus. In words: Evaluated for toxicity by using rotarod test in mice at 4 hr; - = No activity at 600 mg/kg. It is filed as organism-based. Further details: dose 600 mg/kg. As to conditions: in vivo. In a few lines: as §2
For series [20], the system named is Mus musculus. In words: Anticonvulsant activity against MES (maximal electroshock) induced seizure in mice at 30 min; +++ = activity at 100 mg/kg. Set-up: dose 100 mg/kg. It is filed as functional, organism-based. A digest of the protocol: as §4
In series [21] the test system is Mus musculus. In words: Anticonvulsant activity against scMet (subcutaneous metrazole) induced seizure in mice at 30 min; f = No activity at 100 mg/kg. Further details: dose 100 mg/kg. It is filed as functional, organism-based.
Series [22] has as its system Mus musculus. In words: Anticonvulsant activity against scMet (subcutaneous metrazole) induced seizure in mice at 4 hr; f = No activity at 100 mg/kg. Further details: dose 100 mg/kg. It is filed as functional, organism-based.
The test system of series [23] is Mus musculus. In words: Evaluated for toxicity by using rotarod test at in mice 30 min; +++ = activity at 100 mg/kg *-LD50 less than 300 mg/kg. Format: organism-based. As to conditions: in vivo, 0.5 h. In a few lines:
as §2

Series [24] deals with Mus musculus. In words: Anticonvulsant activity against MES (maximal electroshock) induced seizure in mice at 4 hr; f = No activity at 100 mg/kg. It is filed as functional, organism-based. Further details: dose 100 mg/kg. A digest of the protocol: as §4
The subject of series [25] is Mus musculus. In words: Evaluated for toxicity by using rotarod test in mice at 4 hr; f = No activity at 100 mg/kg. It is filed as organism-based. Further details: dose 100 mg/kg. As to conditions: in vivo. In a few lines:
as §2

The nature of series [26]: Evaluation of neurologic deficit by rotarod procedure in mice. Conditions: mouse, in vivo. Format: ADME, organism-based. In a few lines:
as §5

Series [27] deals with Mus musculus. In words: Evaluated for toxicity by using rotarod test in mice at 4 hr; + indicates activity at 600 mg/kg. Format: organism-based. Set-up: dose 600 mg/kg. Conditions: in vivo. In a few lines: as §2
The test system of series [28] is Mus musculus. In words: Anticonvulsant activity against MES (maximal electroshock) induced seizure in mice at 30 min; +++ = Activity at 100 mg/kg. It is filed as functional, organism-based. Further details: dose 100 mg/kg. A digest of the protocol: as §4
For series [29], the system named is Mus musculus. In words: Anticonvulsant activity against scMet (subcutaneous metrazole) induced seizure in mice at 4 hr; - indicates no activity at 600 mg/kg. Format: functional, organism-based. Further details: dose 600 mg/kg. A digest of the protocol: as §1
Series [30] deals with Mus musculus. In words: Anticonvulsant activity against MES (maximal electroshock) induced seizure in mice at 4 hr; +++ = Activity at 100 mg/kg. Further details: dose 100 mg/kg. Format: functional, organism-based. In a few lines:
as §4

Usually TD50 stands for the 50% point of the dose-response relation for the toxic effect studied. The low end stands for greater toxicity, the high end for lower toxicity.

Each structure is given as a SMILES string.

With `Nc1ccc(C(=O)Nc2ccccc2)cc1`, the figures for the Activity result in the series on Mus musculus [1], in the series with Mus musculus [4] and in the series on Mus musculus [6] were “Not toxic”, “Activity at 100 mg/kg” and “Activity at 100 mg/kg”, respectively. Further, the Toxicity result in the series with Mus musculus [2] and in the series on Mus musculus [3] was “Activity at 100 mg/kg,*- Loss of righting reflex at < 600 mg/kg” in each case. For the same compound, the values for the PI in series [5] and in [8] were 2.2 and 1.9, respectively. In the series listed under Mus musculus [7], this compound showed a TD50 of 111 mg/kg.
In the case of `CC(NC(=O)c1ccc(N)cc1)c1ccccc1` (configuration not stated), the Activity entry in the series with Mus musculus [9], in the series on Mus musculus [11] and with Mus musculus [12] was “activity at 100 mg/kg” throughout. Moreover, the Toxicity result in the series on Mus musculus [10] and with Mus musculus [13] was “activity at 300 mg/kg” throughout. Moreover, the PI in [5] came to 9.5; in [8], 4.1. Moreover, in the series listed under Mus musculus [7], the TD50 was determined as 171 mg/kg.
Consider `NC(=O)c1ccc(N)cc1`, for which the Activity result was “Activity at 300 mg/kg” in the series on Mus musculus [14], “Not toxic” with Mus musculus [16], “Not toxic” in the series on Mus musculus [17] and “Not toxic” with Mus musculus [18]. The Toxicity result in the series on Mus musculus [15] and in the series with Mus musculus [19] was “Not toxic” each time.
With `CCCCCCNC(=O)c1ccc(N)cc1`, the Activity entry with Mus musculus [20] was “activity at 100 mg/kg”; in the series with Mus musculus [21], “No activity”; with Mus musculus [22], “No activity”; in the series on Mus musculus [24] it was “No activity”. In addition, the results for the Toxicity entry with Mus musculus [23] and with Mus musculus [25] were “activity at 100 mg/kg *-LD50 < 300 mg/kg” and “No activity”, respectively.
`Nc1ccc(C(=O)NC2CCCCC2)cc1`: the Activity result in the series on Mus musculus [4] is “Activity at 100 mg/kg”; with Mus musculus [28], “Activity at 100 mg/kg”; in the series with Mus musculus [29] it was “Not toxic”; in the series with Mus musculus [30], “Activity at 100 mg/kg”. Further, the Toxicity entry in the series on Mus musculus [10] and in the series with Mus musculus [27] was “activity at 300 mg/kg” in each case. Moreover, the TD50 in series [26] stood at 189 mg/kg. For the same compound, the figures for the PI in series [5] and in [8] were 2.8 and 1.5, respectively.

Values taken from ChEMBL document CHEMBL1122671, “Anticonvulsant activity of some 4-aminobenzamides” (J Med Chem, 1984).
